The values that follow come from ChEMBL document CHEMBL1144010, “Synthesis and in vitro opioid receptor functional antagonism of analogues of the selective kappa opioid receptor antagonist (3R)-7-hydroxy-N-((1S)-1-{[(3R,4R)-4-(3-hydroxyphenyl)-3,4-dimethyl-1-piperidinyl]methyl}-2-methylpropyl)-1,2,3,4-tetrahydro-3-isoquinolinecarboxamide (JDTic)” (J Med Chem, 2008).

Assay [1] has as its system CHO. The experiment in a line: Selectivity for human cloned kappa opioid receptor over human cloned mu opioid receptor expressed in CHO cells. It is filed as cell-based.
The subject of assay [2] is CHO. The experiment in a line: Selectivity for human cloned kappa opioid receptor over human cloned delta opioid receptor expressed in CHO cells. It is filed as cell-based.
The target of assay [3] is Delta-type opioid receptor (Homo sapiens) (UniProt P41143). The experiment in a line: Antagonist activity at human cloned delta opioid receptor expressed in CHO cells assessed as inhibition of DPDPE-stimulated [35S]GTP-gamma-S binding. In kind it is functional, cell-based. Summed up: (§1)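 Agonist concentration-response curves for stimulated [35S]GTPγS binding are run with and without a single concentration of test compound. Ke = [L]/(DR−1), where DR is the ratio of agonist EC50 with and without compound.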
Background: Binding of GTPγS marks nucleotide exchange on a G protein.

The target in assay [4] is Mu-type opioid receptor (Homo sapiens) (UniProt P35372). The experiment in a line: Antagonist activity at human cloned mu opioid receptor expressed in CHO cells assessed as inhibition of DAMGO-stimulated [35S]GTPgammaS binding. It is filed as functional, cell-based. Summed up: as §1
Assay [5] deals with Kappa-type opioid receptor (Homo sapiens) (UniProt P41145). The experiment in a line: Antagonist activity at human cloned kappa opioid receptor expressed in CHO cells assessed as inhibition of U69593-stimulated [35S]GTP-gamma-S binding. It is filed as functional, cell-based. Summed up:
as §1

Chain of Mu-type opioid receptor (Homo sapiens) (P35372 whole entry): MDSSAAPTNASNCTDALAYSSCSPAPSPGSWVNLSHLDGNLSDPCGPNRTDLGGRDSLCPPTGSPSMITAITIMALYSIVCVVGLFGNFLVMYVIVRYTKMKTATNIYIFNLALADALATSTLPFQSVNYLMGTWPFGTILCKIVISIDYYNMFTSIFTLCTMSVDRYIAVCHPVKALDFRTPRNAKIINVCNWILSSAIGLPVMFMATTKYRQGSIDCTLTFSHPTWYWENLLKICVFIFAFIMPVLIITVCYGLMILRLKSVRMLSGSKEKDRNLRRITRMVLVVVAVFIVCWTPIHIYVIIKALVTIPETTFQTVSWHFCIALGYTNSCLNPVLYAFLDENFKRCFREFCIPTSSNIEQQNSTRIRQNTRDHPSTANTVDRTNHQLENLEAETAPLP
Chain of Delta-type opioid receptor (Homo sapiens) (P41143 whole entry): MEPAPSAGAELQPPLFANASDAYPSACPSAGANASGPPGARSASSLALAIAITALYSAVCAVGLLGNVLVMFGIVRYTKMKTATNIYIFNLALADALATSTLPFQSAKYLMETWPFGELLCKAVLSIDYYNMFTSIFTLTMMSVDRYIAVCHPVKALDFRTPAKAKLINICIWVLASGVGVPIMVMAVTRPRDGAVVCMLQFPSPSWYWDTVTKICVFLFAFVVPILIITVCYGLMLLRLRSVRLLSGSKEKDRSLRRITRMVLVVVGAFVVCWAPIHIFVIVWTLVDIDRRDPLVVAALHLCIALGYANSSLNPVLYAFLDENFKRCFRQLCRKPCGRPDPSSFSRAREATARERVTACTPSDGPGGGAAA
Chain of Kappa-type opioid receptor (Homo sapiens) (P41145 whole entry): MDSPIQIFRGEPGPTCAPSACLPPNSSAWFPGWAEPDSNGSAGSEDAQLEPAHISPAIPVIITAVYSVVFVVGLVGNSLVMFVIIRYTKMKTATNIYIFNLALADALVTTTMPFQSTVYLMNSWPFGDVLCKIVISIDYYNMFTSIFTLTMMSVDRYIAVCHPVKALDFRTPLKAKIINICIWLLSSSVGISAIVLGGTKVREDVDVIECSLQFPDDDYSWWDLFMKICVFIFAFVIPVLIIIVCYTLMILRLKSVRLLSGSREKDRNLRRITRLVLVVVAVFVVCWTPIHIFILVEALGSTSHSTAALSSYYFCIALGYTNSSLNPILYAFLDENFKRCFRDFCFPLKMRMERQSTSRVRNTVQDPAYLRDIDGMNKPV

In the case of `CC(C)[C@@H](CN1CC[C@@](C)(c2cccc(O)c2)[C@@H](C)C1)NC(=O)c1cnc2cc(O)ccc2c1`, the figures for the Ratio Ke in assay [1] and in assay [2] were 5.2 and 25, respectively. Further, the Ke in assay [3] was found to be 229 nM; in assay [4], 48 nM; in assay [5], 9.3 nM.
For `CC(C)[C@@H](CN1CC[C@@](C)(c2cccc(O)c2)[C@@H](C)C1)NC(=O)c1cc2ccc(O)cc2[nH]1` the same measures were 0.7, 3, 97 nM, 23.8 nM and 34.1 nM.
With `CC(C)[C@@H](CN1CC[C@@](C)(c2cccc(O)c2)[C@@H](C)C1)NC(=O)[C@H]1Cc2ccc(O)cc2CN1`, the Ratio Ke in assay [1] came to 1250; in assay [2] it was 3800.
`COc1ccc2c(c1)CN[C@@H](C(=O)N[C@H](CN1CC[C@@](C)(c3cccc(O)c3)[C@@H](C)C1)C(C)C)C2`: the Ratio Ke in assay [1] is 857; in assay [2], 1980. For the same compound, the Ke in assay [3] came to 118 nM; in assay [4] it was 51.4 nM; in assay [5], 0.06 nM.
The matching figures for `CC(C)[C@@H](CN1CC[C@@](C)(c2cccc(O)c2)[C@@H](C)C1)NC(=O)c1nc2ccc(O)cc2[nH]1`: 0.7, 13, 290 nM, 15.6 nM and 22.4 nM.
On to `COc1ccc2nc(C(=O)N[C@H](CN3CC[C@@](C)(c4cccc(O)c4)[C@@H](C)C3)C(C)C)[nH]c2c1`, for which the Ratio Ke in assay [1] is 0.3; in assay [2] it was 3.6. The Ke worked out at 102 nM in assay [3], 8.5 nM in assay [4] and 28.4 nM in assay [5].
In the case of `CC(C)[C@@H](CN1CC[C@@](C)(c2cccc(O)c2)[C@@H](C)C1)NC(=O)[C@H]1Cc2ccc(N)cc2CN1`, the values for the Ratio Ke in assay [1] and in assay [2] were 63 and 1860, respectively. The Ke in assay [3] was determined as 373 nM; in assay [4], 12.6 nM; in assay [5], 0.2 nM.
For `CC(C)CN(CCN1CC[C@@](C)(c2cccc(O)c2)[C@@H](C)C1)C(=O)[C@H]1Cc2ccc(O)cc2CN1` the same measures were 0.5, 21, 39 nM, 1 nM and 1.9 nM.
For `CC(C)[C@@H](CN1CC[C@@](C)(c2cccc(O)c2)[C@@H](C)C1)NC(=O)[C@H]1Cc2ccc([N+](=O)[O-])cc2CN1`, the Ratio Ke turned out to be 1.2 in assay [1] and 10 in assay [2]. Besides, the Ke in assay [3] was found to be 65 nM; in assay [4], 7.9 nM; in assay [5] it was 6.4 nM.
`COc1ccc2c(c1)CN(CC(=O)N[C@H](CN1CC[C@@](C)(c3cccc(O)c3)[C@@H](C)C1)C(C)C)CC2`: the Ratio Ke in assay [1] was 1; in assay [2], 3. The Ke in assay [3] worked out at 51.7 nM; in assay [4], 17.7 nM; in assay [5] it was 16.8 nM.
The matching figures for `CC(C)[C@@H](CN1CC[C@@](C)(c2cccc(O)c2)[C@@H](C)C1)NC(=O)[C@H]1Cc2ccc(NS(C)(=O)=O)cc2CN1`: 4.4, 27, 106 nM, 17.7 nM and 4 nM.
The matching figures for `COc1ccc2cc(C(=O)N[C@H](CN3CC[C@@](C)(c4cccc(O)c4)[C@@H](C)C3)C(C)C)[nH]c2c1`: 1.3, 26, 282 nM, 13.7 nM and 10.9 nM.
As for `COc1ccc2c(c1)CCN(CC(=O)N[C@H](CN1CC[C@@](C)(c3cccc(O)c3)[C@@H](C)C1)C(C)C)C2`, the Ratio Ke in assay [1] is 0.4; in assay [2], 3. Also, the Ke in assay [3] came to 76 nM; in assay [4], 11.4 nM; in assay [5], 26 nM.
Regarding `CC(C)[C@@H](CN1CC[C@@](C)(c2cccc(O)c2)[C@@H](C)C1)NC(=O)[C@H]1Cc2ccccc2CN1`, in assay [5], the Ke is 56 nM.
In the case of `CC(C)[C@@H](CN1CC[C@@](C)(c2cccc(O)c2)[C@@H](C)C1)NC(=O)c1c[nH]c2cc(O)ccc12`, the Ratio Ke came to 1.1 in assay [1] and 50 in assay [2]. Further, the Ke was determined as 224 nM in assay [3], 4.8 nM in assay [4] and 4.5 nM in assay [5].
The matching figures for `COc1ccc2cc(C(=O)N[C@H](CN3CC[C@@](C)(c4cccc(O)c4)[C@@H](C)C3)C(C)C)cnc2c1`: 1.7, 14, 158 nM, 19.5 nM and 11.4 nM.
On to `CC(C)[C@@H](CN1CC[C@@](C)(c2cccc(O)c2)[C@@H](C)C1)NC(=O)CN1CCc2cc(O)ccc2C1`, for which the Ratio Ke in assay [1] was found to be 5.5; in assay [2], 105. The Ke in assay [3] was determined as 408 nM; in assay [4], 21.4 nM; in assay [5], 3.9 nM.
In the case of `CC(C)CCN(CCN1CC[C@@](C)(c2cccc(O)c2)[C@@H](C)C1)C(=O)[C@H]1Cc2ccc(O)cc2CN1`, the values for the Ratio Ke in assay [1] and in assay [2] were 0.4 and 8, respectively. Further, the Ke in assay [3] was found to be 9.3 nM; in assay [4], 0.5 nM; in assay [5] it was 1.2 nM.
For the compound `CC(C)[C@@H](CN1CC[C@@](C)(c2cccc(O)c2)[C@@H](C)C1)NC(=O)CN1CCc2ccc(O)cc2C1`, the Ratio Ke in assay [1] was 0.4; in assay [2] it was 7.5. Also, the Ke in assay [3] came out at 177 nM; in assay [4] it was 9.2 nM; in assay [5], 23.5 nM.
For the compound `CC[C@H](C)[C@@H](CN1CC[C@@](C)(c2cccc(O)c2)[C@@H](C)C1)NC(=O)[C@H]1Cc2ccc(O)cc2CN1`, the Ratio Ke in assay [1] was 100; in assay [2], 800. Further, the Ke in assay [3] amounted to 24 nM; in assay [4] it was 3 nM; in assay [5], 0.03 nM.
In the case of `CC(=O)Nc1ccc2c(c1)CN[C@@H](C(=O)N[C@H](CN1CC[C@@](C)(c3cccc(O)c3)[C@@H](C)C1)C(C)C)C2`, the values for the Ratio Ke in assay [1] and in assay [2] were 7.9 and 396, respectively. Moreover, the Ke in assay [3] turned out to be 555 nM; in assay [4], 11 nM; in assay [5] it was 1.4 nM.
